Hits are enriched below; roughly 3% of the tested compounds scored in any of these assays.
S1P3 ag: agonists of human S1P3 receptor; S1P3 NFAT-BLA reporter cells, agonism, FRET ratio; relative to 1 µM S1P, basal subtracted; activation, % at 4.5 µM; 60,000 tested, 0.1% active; AID 373;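 active = activation above the screen-wide mean plus 3 SD, cut at about 4.5% in these data, passing the limit was not always enough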
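Measure – % activation relative to 1 µM S1P (100%), per plate · System – stable CHO line with human S1P3, Gα16, NFAT-BLA reporter · Timing – cells plated overnight, compound 4 h 37 °C, substrate 2 h RT · Technique – fluorescent BLA substrate, ex 405 nm, em 460/535 nm ratio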
5-HT1A blocker: antagonists of human 5-HT1a serotonin receptor. P08908. CHO 5-HT1a Ga15 NFAT-bla reporter, antagonist mode. inhibition, % at 10 µM. 62,000 tested, 0.68% active. AID 612;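 active = inhibition above the mean of all tested compounds plus 3 SD, cut at about 43% in these data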;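 note: receptor stimulated by 5-CT agonist at 100 nM near EC80; beta-lactamase reporter measured by ratiometric fluorescence of a cleavable substrate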
S1P1 ag pot: agonists and agonism potentiators of human S1P1 receptor. P21453. S1P1 CRE-bla cells, forskolin, beta-lactamase FRET, potentiator mode; S1P1 agonist co-added at EC20, 2 nM; 100% = saturating reference agonist, 0% = basal. activation, % at 9.5 µM. 56,000 tested, 0.57% active. AID 449;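 active = activation above a cutoff set at the mean activation of all tested compounds plus 3 SD, cut at about 54% in these data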;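 note: forskolin at 4 µM as EC80 and the EC20 agonist is SEW2871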
Target sequence (P21453 whole entry, looked up): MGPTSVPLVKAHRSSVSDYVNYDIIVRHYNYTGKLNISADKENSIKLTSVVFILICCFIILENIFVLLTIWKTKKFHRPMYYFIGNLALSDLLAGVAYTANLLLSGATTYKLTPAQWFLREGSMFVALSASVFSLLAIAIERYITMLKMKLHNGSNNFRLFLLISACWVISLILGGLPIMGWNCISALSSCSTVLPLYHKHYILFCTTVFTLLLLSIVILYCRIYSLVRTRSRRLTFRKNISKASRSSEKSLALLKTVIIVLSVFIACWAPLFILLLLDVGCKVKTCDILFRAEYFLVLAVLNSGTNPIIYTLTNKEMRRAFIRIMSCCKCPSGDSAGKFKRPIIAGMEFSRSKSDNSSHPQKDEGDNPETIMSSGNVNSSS
HTR1E agonist: activates the human 5-HT1E serotonin receptor | P28566 | CHO 5-HT1E Ga15 NFAT-bla reporter, FRET; 0% DMSO wells, 100% control agonist wells | activation, % at 6 µM | 65,000 tested, 0.69% active | AID 574;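 active = activation above a set limit, the screen-wide mean activation plus 3 SD, cut at about 8.5% in these data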
HTR1E antagonist: antagonists of human 5-HT1E serotonin receptor | P28566 | CHO 5-HT1E Ga15 NFAT-bla reporter, FRET, antagonist | inhibition, % at 6 µM | 65,000 tested, 0.99% active | AID 571;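 active = inhibition above a set limit, the mean inhibition across every tested compound plus 3 SD, cut at about 29% in these data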;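 note: signal is the 460 over 535 nm emission ratio of beta-lactamase substrate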
5HT1a ag: activates the human 5-HT1a serotonin receptor. P08908. CHO 5-HT1a Ga15 NFAT-bla reporter, FRET ratio; 0% basal, 100% maximal reference agonist. activation, % at 10 µM. 65,000 tested, 0.56% active;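 active = activation above the screen-wide mean activation plus 3 SD, cut at about 19% in these data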
Numbers stand for hits; – = inactive; · = no result given.

SMILES | S1P3 ag | 5-HT1A blocker | S1P1 ag pot | HTR1E agonist | HTR1E antagonist | 5HT1a ag
COc1ccc(NC(=O)CSc2ccccn2)cc1OC | – | – | – | – | – | –
CN(C)CC(C)(C)CNC(=O)C1CCN(Cc2ccccc2O)CC1 | – | – | – | – | – | –
CCCc1nnc(NC(=O)C2CCCO2)s1 (stereo not drawn) | – | – | – | – | – | –
COc1ccc(-c2nnc(NC(=O)c3cc(Cl)ccc3Cl)o2)cc1 | – | – | – | – | – | –
COC(=O)c1[nH]c2cc(C)ccc2c1NC(=O)CN1CCCc2ccccc21 | – | – | – | – | – | 265
NC(Cc1ccc2nonc2c1)C(=O)O (stereo not drawn) | – | – | – | – | – | 53.7
CCOC(=O)CSc1cccc2cccnc12 | – | – | – | – | 39.7 | –
Cn1cc(CN2CCN(c3ccccc3)CC2)c2ccccc21 | · | – | · | 12 | – | –
CC(=O)c1sc(NC(=O)C=C(C)C)nc1C | – | – | · | – | – | –
CCCS(=O)(=O)N1CCCC(C(=O)N2CCOCC2)C1 (stereo not drawn) | – | – | – | – | – | –
COCCOC(=O)C1=C(C)Nc2nc(C)nn2C1c1ccc(F)cc1 (stereo not drawn) | – | – | – | – | – | 30.5
Cc1nn(-c2ccc(F)cc2)c2nc(N)c(C#N)c(-c3cccs3)c12 | – | – | – | – | 35.5 | –
COc1cc2c(cc1OC)C1=C(C#N)CN(CC(=O)O)CN1CC2 | – | – | – | – | 33 | –
CC1(C)CC(=O)C(C=Nc2ccc3[nH]ncc3c2)=C(O)C1 | – | – | 99.2 | – | – | –
Cc1occc1-c1nnc(SCC(=O)NC(C)(C)C)n1C(C)c1ccccc1 (stereo not drawn) | – | – | – | 43.2 | – | –
OCCCc1nc2n(n1)C(c1cccs1)C=C(c1ccccc1)N2 (stereo not drawn) | – | – | – | – | – | –
CCn1c(SCC(=O)Nc2nc(C)c(C(=O)OC)s2)nnc1C(C)C | – | – | – | – | – | –
CC(C)C(CCN1C(=O)CCC1=O)C1CCOC(C)(C)C1 (stereo not drawn) | · | – | · | – | – | –
Nc1nc(CSc2n[nH]c(-c3ccccc3)n2)nc(Nc2ccccc2)n1 | – | – | – | – | 29.5 | –
CCOC(=O)Cc1c(C)c2ccc(N(CC)CC)cc2oc1=O | – | – | – | – | – | 25
CCOC(=O)C1CCN(C(=O)C2CC(=O)N(c3ccc(C)cc3)C2)CC1 (stereo not drawn) | – | – | – | – | – | –
COc1ccc(CN(C(=O)CSc2nnc(-c3ccc(F)cc3)o2)c2ccc(F)cc2)cc1 | – | – | – | – | – | –
Cc1ccc(Nc2nc(N3CCOCC3)nc(N3CCOCC3)n2)cc1 | – | – | – | – | – | –
CCN1C(=O)c2ccccc2S(=O)c2ccc(C(=O)NCCCN3CCCC3=O)cc21 (stereo not drawn) | – | – | – | – | 30 | –
O=S(=O)(c1ccc(F)cc1)N1CCC(N2CCN(c3ccccc3)CC2)CC1 | – | – | · | – | – | –
SMILES | S1P3 ag | 5-HT1A blocker | S1P1 ag pot | HTR1E agonist | HTR1E antagonist | 5HT1a ag
Cc1ccc(-c2nc3ccccc3[nH]2)cc1NC(=O)c1ccco1 | – | – | – | – | – | –
COc1ccc(OC)c(C2=Nn3c(nnc3-c3cc(OC)c(OC)c(OC)c3)SC2)c1 | – | – | – | – | 44 | –
COc1cccc(-c2nnc3n2N=C(C(C)(C)C)CS3)c1 | · | 76 | · | – | 51 | –
CCOC(=O)CC1=C(C(=O)OCC)C(c2ccc(C)o2)C(C#N)=C(N)O1 (stereo not drawn) | – | 53 | – | – | 35 | –
COCCN(CC(=O)NCc1ccc(OC)cc1)C(=O)CCC(=O)Nc1nccs1 | – | – | – | – | – | –
CCOC(=O)c1c(NC(=O)CSc2nc3cccnc3n2C)sc(C(C)=O)c1C | – | – | – | – | 43.3 | –
CC(C)c1ccc(OCc2nc(-c3ccccn3)no2)c(Br)c1 | – | – | 86 | – | – | –
COc1ccc(CNc2nc3ccccc3n2CCN2CCCCC2)c(OC)c1 | – | 43.8 | – | – | – | –
CC(NC(=O)c1ccco1)c1ccc2c(c1)OCCO2 (stereo not drawn) | – | – | – | – | – | –
COc1cc(OC)cc(C(=O)NCC2CCCO2)c1 (stereo not drawn) | – | – | – | – | – | –
CCn1c(Cc2ccc(OC)cc2)nnc1SCC(=O)Nc1cccc(C(=O)OC)c1 | – | – | – | – | – | –
c1csc(-c2csc3nc(CN4CCOCC4)nc(NCc4ccc5c(c4)OCO5)c23)c1 | – | 52 | – | – | – | –
CSCCOC(=O)c1[nH]c2c(c1C)C(=O)CC(c1ccco1)C2 (stereo not drawn) | – | – | – | – | 57 | –
Cc1nnc(SCC(=O)N2CCN(S(=O)(=O)c3ccc(Cl)cc3)CC2)n(N)c1=O | – | – | – | 24 | – | –
O=C(CN1CCC(O)CC1)N1c2ccccc2C=Cc2ccccc21 | – | – | – | – | – | –
CCCc1[nH]nc2c1C1(CCOC1C)C(C#N)=C(N)O2 (stereo not drawn) | – | – | – | – | – | –
Fc1cccc(-c2cc3nc4c(c(N5CCOCC5)n3n2)CCCC4)c1 | – | – | – | – | 30 | –
O=S(=O)(Nc1nccs1)c1ccc(NS(=O)(=O)c2cccs2)cc1 | – | – | – | – | – | –
COc1ccc(CC(=O)Nc2cc(C)c3c(=O)oc4ccccc4c3n2)cc1 | – | – | – | – | – | –
O=C(Nc1ccccc1C(=O)OCC(=O)N1CCc2ccccc2C1)c1ccco1 | – | – | – | – | – | –
Cc1ccc(C2CC(=O)NC(SCc3ccccc3)=C2C#N)o1 (stereo not drawn) | – | – | – | – | – | 35
Cc1cc(C)n(Cc2ccc(C(=O)NCc3ccco3)o2)n1 | · | – | · | – | – | –
COc1ccccc1C(=O)Nc1ccc(C(=O)O)cc1 | – | – | – | – | – | 74.0
COc1ccc(NC(=O)C2CCCCN2CC(=O)OCc2ccccc2)cc1OC (stereo not drawn) | – | – | – | – | – | –
Clc1ccccc1OCc1nc(-c2ccncc2)no1 | – | – | · | – | – | –
CCN1C(=O)c2cccc3c(NC(=O)c4ccc(S(=O)(=O)N(C)C)cc4)ccc1c23 | – | – | · | – | – | 88.0
O=c1cc(CN2CCN(C/C=C/c3ccccc3)CC2)c2cc(O)ccc2o1 | – | 44 | – | – | – | –
CCNc1nc(CC)nc2c1oc1ccccc12 | · | – | · | – | 29 | –
CCc1nc(NCc2ccco2)c2oc3ccccc3c2n1 | · | – | · | – | 34 | –
